Consider eight compounds from ChEMBL document CHEMBL4138092, “Antibacterial activity and mechanism of action of the benzazole acrylonitrile-based compounds: In vitro, spectroscopic, and docking studies” (2017).

≈ marks a conversion by molar mass, not a printed value.

The subject of assay [1] is Bacillus spizizenii. Nature of the assay: Antibacterial activity against Bacillus subtilis ATCC 6633 after 24 hrs by agar well diffusion method. The format is functional. Conditions: ATCC 6633, 24 h.
The test system of assay [2] is Pseudomonas aeruginosa. In words: Antibacterial activity against Pseudomonas aeruginosa ATCC 27853 after 24 to 48 hrs by agar well diffusion method. The format is functional. The procedure, abridged:
(§1)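 Mueller Hinton agar plates spread with bacteria (10⁶ cells/ml). Wells were filled with 50 µl of compound and incubated at 37 °C for 24–48 h. The inhibition zone diameter (mm) was measured with a transparent scale. Amoxicillin 5.0 mg/ml at 50 µl/well served as the positive control.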

Assay [3] concerns Staphylococcus aureus. In words: Antibacterial activity against Staphylococcus aureus ATCC 25923 after 24 hrs by agar well diffusion method. Conditions: ATCC 25923, 24 h. The class given is functional.
Assay [4] deals with Bacillus spizizenii. In words: Antibacterial activity against Bacillus subtilis ATCC 6633 after 24 to 48 hrs by agar well diffusion method. The class given is functional. The essentials: as §1
The test system of assay [5] is Pseudomonas aeruginosa. In words: Antibacterial activity against Pseudomonas aeruginosa ATCC 27853 after 24 hrs by agar well diffusion method. The class given is functional. To be noted: ATCC 27853, 24 h.
Assay [6] deals with Escherichia coli. In words: Antibacterial activity against Escherichia coli ATCC 25922 after 24 hrs by agar well diffusion method. The format is functional. To be noted: ATCC 25922, 24 h.
The subject of assay [7] is Staphylococcus aureus. In words: Antibacterial activity against Staphylococcus aureus ATCC 25923 after 24 to 48 hrs by agar well diffusion method. The format is functional. The essentials: as §1
The test system of assay [8] is Escherichia coli. In words: Antibacterial activity against Escherichia coli ATCC 25922 after 24 to 48 hrs by agar well diffusion method. The format is functional. The essentials: as §1
The subject of another assay is Bifidobacterium longum. Nature of the assay: Antibacterial activity against Bifidobacterium infantis after 24 hrs by agar well diffusion method. The class given is functional, Bifidobacterium longum subsp. infantis.

As for `N#C/C(=C\c1cnc(NCc2ccccc2)nc1)c1nc2ccccc2s1`, the MIC in the assay with Bacillus spizizenii [1], in the assay with Staphylococcus aureus [3], against Pseudomonas aeruginosa [5] and against Escherichia coli [6] was 18.3 µg/mL (≈ 49.5 µM) each time. For the same compound, the “inhibition zone (IZ)” value is 35 mm in the assay on Pseudomonas aeruginosa [2], 39 mm in the assay on Bacillus spizizenii [4], 35 mm in the assay on Staphylococcus aureus [7] and 50 mm in the assay on Escherichia coli [8].

Turning to `CC1(C)S[C@@H]2[C@H](NC(=O)[C@H](N)c3ccc(O)cc3)C(=O)N2[C@H]1C(=O)O` [AMOXICILLIN], the MIC in the assay on Bacillus spizizenii [1] turned out to be 1.5 µg/mL (≈ 4.1 µM); against Staphylococcus aureus [3], 1.5 µg/mL (≈ 4.1 µM); against Pseudomonas aeruginosa [5], 1 µg/mL (≈ 2.74 µM); in the assay with Escherichia coli [6], 1.5 µg/mL (≈ 4.1 µM); against Bifidobacterium longum it was 1.5 µg/mL (≈ 4.1 µM). Further, the “inhibition zone (IZ)” value in the assay on Pseudomonas aeruginosa [2] was 24 mm; with Bacillus spizizenii [4], 14 mm; in the assay with Staphylococcus aureus [7], 25 mm; in the assay with Escherichia coli [8] it was 21 mm.

For the compound `CN(C)c1ncc(/C=C(\C#N)c2nc3ccccc3[nH]2)cn1`, the MIC against Bacillus spizizenii [1] was 20 µg/mL (≈ 68.9 µM); against Staphylococcus aureus [3], 11.1 µg/mL (≈ 38.2 µM); in the assay on Pseudomonas aeruginosa [5], 11.1 µg/mL (≈ 38.2 µM); in the assay on Escherichia coli [6], 14.3 µg/mL (≈ 49.3 µM). The “inhibition zone (IZ)” value in the assay with Pseudomonas aeruginosa [2] turned out to be 30 mm; in the assay on Bacillus spizizenii [4] it was 39 mm; with Staphylococcus aureus [7] it was 30 mm; in the assay on Escherichia coli [8] it was 50 mm.

For `CN(C)c1ncc(/C=C(\C#N)c2nc3ccccc3s2)cn1`, the MIC in the assay with Bacillus spizizenii [1] worked out at 50 µg/mL (≈ 163 µM); with Staphylococcus aureus [3] it was 35.8 µg/mL (≈ 116 µM); with Pseudomonas aeruginosa [5], 35.8 µg/mL (≈ 116 µM); against Escherichia coli [6], 50 µg/mL (≈ 163 µM). The “inhibition zone (IZ)” value was 32 mm in the assay on Pseudomonas aeruginosa [2], 45 mm in the assay with Bacillus spizizenii [4], 35 mm with Staphylococcus aureus [7] and 52 mm in the assay with Escherichia coli [8].

As for `N#C/C(=C\c1cnc(NCc2ccccc2)nc1)c1nc2ccccc2[nH]1`, the MIC in the assay on Bacillus spizizenii [1] is 25 µg/mL (≈ 70.9 µM); against Staphylococcus aureus [3] it was 18 µg/mL (≈ 51.1 µM); in the assay with Pseudomonas aeruginosa [5], 18 µg/mL (≈ 51.1 µM); against Escherichia coli [6], 18 µg/mL (≈ 51.1 µM). Further, the “inhibition zone (IZ)” value in the assay with Pseudomonas aeruginosa [2] is 30 mm; with Bacillus spizizenii [4], 40 mm; in the assay with Staphylococcus aureus [7], 35 mm; in the assay with Escherichia coli [8] it was 45 mm.

As for `N#C/C(=C\c1cnc(N2CCOCC2)nc1)c1nc2ccccc2s1`, the MIC against Bacillus spizizenii [1] is 50 µg/mL (≈ 143 µM); with Staphylococcus aureus [3], 27.8 µg/mL (≈ 79.6 µM); against Pseudomonas aeruginosa [5] it was 35.8 µg/mL (≈ 102 µM); against Escherichia coli [6] it was 35.8 µg/mL (≈ 102 µM). Also, the “inhibition zone (IZ)” value was 30 mm with Pseudomonas aeruginosa [2], 39 mm in the assay with Bacillus spizizenii [4], 32 mm in the assay on Staphylococcus aureus [7] and 40 mm with Escherichia coli [8].

On to `N#C/C(=C\c1cnc(N2CCOCC2)nc1)c1nc2ccccc2[nH]1`, for which the MIC against Bacillus spizizenii [1], in the assay with Staphylococcus aureus [3], in the assay with Pseudomonas aeruginosa [5] and in the assay with Escherichia coli [6] was 27.8 µg/mL (≈ 83.6 µM) in each case. For the same compound, the “inhibition zone (IZ)” value in the assay on Pseudomonas aeruginosa [2] was 35 mm; in the assay with Bacillus spizizenii [4], 39 mm; in the assay with Staphylococcus aureus [7] it was 35 mm; in the assay on Escherichia coli [8], 40 mm.

For `N#C/C(=C\c1cnc(Nc2ccc(Cl)cc2)nc1)c1nc2ccccc2s1`, the minimal inhibitory concentration (MIC) was determined as 20 µg/mL (≈ 51.3 µM) in the assay with Bacillus spizizenii [1], 11.1 µg/mL (≈ 28.5 µM) against Staphylococcus aureus [3], 11.1 µg/mL (≈ 28.5 µM) in the assay on Pseudomonas aeruginosa [5] and 11.1 µg/mL (≈ 28.5 µM) in the assay with Escherichia coli [6]. Further, the “inhibition zone (IZ)” value with Pseudomonas aeruginosa [2] is 30 mm; in the assay with Bacillus spizizenii [4] it was 35 mm; with Staphylococcus aureus [7] it was 30 mm; in the assay with Escherichia coli [8] it was 40 mm.
